# Bioassay records deposited in PubChem BioAssay by Johns Hopkins Ion Channel Center.
# Most compounds without a hit are left out; they make up all but 3.8% or so of the library.
# hERG protect: hERG rescue from dofetilide block, primary screen, cell-based, CHO-hERG, FluxOR thallium flux, dofetilide IC70 | activation (rescue from dofetilide block), less the hit threshold, % at 10 µM | 0.51% of 310,000 active | dofetilide IC70 present;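 active = activation above the mean of controls blocked by dofetilide plus 5 SD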;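 also: thallium influx through hERG after potassium depolarization seen as dye fluorescence rise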
# KCNK9 block: KCNK9 potassium channel inhibitors, primary screen, HEK293 cells, thallium flux; 1.2% of 310,000 active; AID 488922, 2010; Potassium channel subfamily K member 9 (Homo sapiens), Q9NPC2; FluxOR thallium flux fluorescence; stronger effect = lower value; B-score at 10 µM;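 active = ratio B-score over 3 SD below the library mean, with starting fluorescence within 5 SD of its mean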;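 also: negative B-score means less thallium flux so channel inhibition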
# Kir21 block: inhibitors of mouse Kir2.1 inward-rectifier potassium channel; B-score at 10 µM; 0.85% of 310,000 active; AID 1672, 2009; HEK293-Kir2.1, FluxOR thallium flux fluorescence; stronger effect = lower value;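 active = fluorescence ratio B-score at or below minus 3 SD of library scores, with starting-brightness B-score within 2 SD, cut at about -4.2 in these data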;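 also: channel flux triggered by added potassium and thallium sulfate stimulus; B-score of peak minus minimum fluorescence over baseline after thallium stimulus; more negative B-score means stronger Kir2.1 block with less thallium influx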
# KCNK3 inh: human KCNK3 channel inhibitors, primary screen, CHO cells, FluxOR thallium flux, B-score. FluxOR fluorescence; stronger effect = lower value. 0.84% of 340,000 active. B-score at 10 µM. AID 602410, 2012;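 active = B-score under library mean minus 4 SD, starting fluorescence ratio at most library mean plus 5 SD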;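 also: more negative B-score means stronger inhibition of thallium flux through KCNK3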
# KCNQ1 block: inhibitors of human KCNQ1 channel, primary screen, cell-based, thallium flux, high-throughput. B-score at 10 µM. 1.3% of 310,000 active. AID 2642, 2010. CHO-K1 KCNQ1, FluxOR thallium flux fluorescence; stronger effect = higher value;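 active = compounds whose thallium flux B-score, printed positive for inhibition, exceeds three library SD while starting fluorescence stays within three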;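 also: channel opened by potassium depolarization with thallium stimulus after 20 min compound exposure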
# Target sequence (P51787 whole entry, looked up): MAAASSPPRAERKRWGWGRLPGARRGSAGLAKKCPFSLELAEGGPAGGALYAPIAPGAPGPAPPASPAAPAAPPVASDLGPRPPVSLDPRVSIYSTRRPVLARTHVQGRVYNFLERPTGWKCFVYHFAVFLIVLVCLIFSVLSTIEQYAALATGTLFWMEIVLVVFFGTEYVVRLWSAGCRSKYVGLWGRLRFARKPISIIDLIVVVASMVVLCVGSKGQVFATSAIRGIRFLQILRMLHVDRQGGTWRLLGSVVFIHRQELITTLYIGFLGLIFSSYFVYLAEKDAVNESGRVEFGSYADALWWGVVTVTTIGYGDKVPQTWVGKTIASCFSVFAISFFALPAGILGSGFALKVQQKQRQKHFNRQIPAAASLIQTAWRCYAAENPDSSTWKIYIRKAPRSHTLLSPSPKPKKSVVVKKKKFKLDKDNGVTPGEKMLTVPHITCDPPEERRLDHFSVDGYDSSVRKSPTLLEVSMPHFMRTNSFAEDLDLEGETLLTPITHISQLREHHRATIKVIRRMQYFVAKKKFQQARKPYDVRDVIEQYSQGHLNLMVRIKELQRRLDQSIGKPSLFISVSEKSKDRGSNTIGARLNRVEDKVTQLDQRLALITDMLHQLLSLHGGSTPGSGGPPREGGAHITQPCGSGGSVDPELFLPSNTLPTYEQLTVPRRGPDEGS
# KCNQ1 act: potentiators or activators of KCNQ1 channel, primary screen, cell-based, thallium flux, high-throughput | Potassium voltage-gated channel subfamily KQT member 1 (Homo sapiens), P51787 | B-score at 10 µM | 0.35% of 310,000 active | CHO-K1 KCNQ1, thallium flux FluxOR fluorescence; stronger effect = higher value;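 active = fluorescence ratio B-score, a plate-corrected score, at least three library SD, with initial intensity B-score within 5 SD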
#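 Assay system: stable KCNQ1 CHO-K1 line; medium: assay buffer, equal DMSO in all wells; timing: 90 min dye loading and 20 min compound exposure, both at room temperature; technique: kinetic FluxOR thallium fluorescence, 10-s 1-Hz baseline, 110-s post-stimulus read; read-out basis: B score of baseline-normalized fluorescence ratio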
# Active calls of the source: *; i = inactive; · = no result shown.
SMILES,hERG protect,KCNK9 block,Kir21 block,KCNK3 inh,KCNQ1 block,KCNQ1 act
COCCNC(=O)/C(C#N)=C/c1cccs1,-8.4,i,-0.85,i,i,i
CC(=O)c1ccc(-n2nncc2-c2ccc([N+](=O)[O-])cc2)cc1,5.5*,i,-0.54,i,i,i
O=C(Cc1cccc(NC(=O)C2CCCN(C(=O)C3CC3)C2)c1)Nc1cccc(C(=O)N2CCCC2)c1 (centres undefined),·,·,·,i,·,·
CCOc1ccc2nc(/N=C/c3c(C)[nH]n(-c4ccc(C)cc4)c3=O)sc2c1,70.7*,i,0.74,i,i,40*
CCOc1ccccc1NC(=O)CN1CCC(C(=O)c2ccc(F)cc2)CC1,-4.8,-7.07*,-0.13,i,i,i
CC[n+]1c(/C=C/N(C)c2ccccc2)oc2ccccc21,-32.6,i,-5.19,i,8*,i
O=C(Nc1ccc2c(c1)OCO2)NC1CCN(Cc2ccccc2)CC1,-4.2,i,-1.32,i,i,i
Cc1cccc(NC(=S)NC(=O)Cc2ccccc2)c1C,-4.3,i,-0.23,i,i,i
O=C(NNC(=O)c1ccncc1)Nc1ccc([N+](=O)[O-])cc1,-2.7,i,0.46,i,7*,i
Cc1cccc(CSCCNC(=O)CSCc2ccc([N+](=O)[O-])cc2)c1,-2.5,i,-0.89,i,i,i
O=C(C[n+]1cc(-c2ccc(Cl)cc2)n2c1CCC2)N1c2ccccc2Sc2ccccc21,-16.7,i,-0.1,i,i,i
COc1ccccc1NC(=O)c1cccc(NC(=O)c2ccco2)c1,·,·,·,-9.37*,·,·
Fc1ccc(CNc2ccc(N3CCN(Cc4ccccc4)CC3)cc2)cc1,-13.5,i,-7.12*,i,i,i
CCS(=O)(=O)c1ncc(Cl)c(C(=O)Nc2ccc(S(=O)(=O)N3CCCC(C)C3)cc2)n1 (centres undefined),-7.7,i,1.84,i,i,i
CN(C(=O)c1cnccn1)c1nnc(-c2cnccn2)s1,10.1*,i,-0.42,i,i,i
CCOCCCNC(=O)C(c1ccc(Cl)cc1)N1CCC2(CC1)OCCO2 (centres undefined),8.6*,i,-0.14,i,i,i
COC(=O)c1ccc2c(=O)n(CCN3CCOCC3)c(SCC(=O)Nc3ccc(OC)cc3OC)nc2c1,-6.7,i,1.24,i,i,i
O=C(c1ccco1)N1N=C(c2ccco2)CC1c1ccc(Cl)cc1Cl (centres undefined),·,·,·,i,·,·
CCOC(=O)Cc1csc(NC(=S)NC(=O)c2ccc(F)cc2)n1,1.2,i,1.17,i,i,8*
CCc1nc(Nc2cccc(OC)c2)c2oc3ccccc3c2n1,-8.2,i,-0.1,i,i,i
COc1cccc(/C=N/N2CCN(c3ccncc3S(=O)(=O)N3CCCCC3)CC2)c1,-7.5,i,0.41,i,i,i
CCc1nc(SCC(=O)Nc2cc(OC)ccc2OC)c2c(C)c(C)sc2n1,-5.7,-6.62*,-0.5,i,i,i
O=C1C=C(NCc2ccccc2)c2ccccc2C1=O,-12.6,i,1.26,i,i,12*
COc1ccc(/C=N/NC(=O)COc2ccccc2-c2ccccc2)cc1,-4.5,i,1.93,i,i,i
Cc1nn(-c2cccc(Cl)c2)c(Cl)c1/C=N/NC(=O)c1cccnc1,-9.3,-7.43*,1.31,i,i,i
SMILES,hERG protect,KCNK9 block,Kir21 block,KCNK3 inh,KCNQ1 block,KCNQ1 act
CC1CCCN(C(=O)c2ccc3c(c2)OCO3)C1 (centres undefined),-9.1,i,-1.02,i,i,i
COC(=O)c1ccccc1CSc1nsc(/C=C/N(C)C)c1C#N,-20.1,i,-0.12,i,6*,i
CCOc1ccc2[nH]c(=O)c(CN(Cc3ccco3)C(CC)c3nnnn3Cc3ccccc3)cc2c1 (centres undefined),-7.8,i,0.31,i,8*,i
COc1cc(/C=C(\C#N)c2nc3ccccc3s2)cc([N+](=O)[O-])c1O,-16.6,i,-0.51,i,6*,i
CCCN(CCC)C(=O)C(c1ccccc1)C1(O)CCCCC1 (centres undefined),·,·,·,-8.9*,·,·
C=CCSC1=N/C(=C\c2cc(OCC)c(OC(C)=O)c([N+](=O)[O-])c2)C(=O)S1,-16.9,i,0.02,i,9*,i
COc1ccc(NS(=O)(=O)c2ccc3ccccc3c2)c2ncccc12,5.7*,i,-0.7,i,i,11*
COc1ccc(C(=O)COc2cccc(NC(=O)c3ccco3)c2)cc1,-14.8,i,0.76,i,i,i
Cn1cc(/C=C/c2cc[n+](C)cc2)c2cc(Cl)ccc21,-31.9,i,-13.9,i,12*,i
Cc1ccccc1CC(=O)NC1CCN(Cc2ccccc2)CC1,8.2*,i,0.44,i,i,i
CN1CCN(Cc2ccc(-c3ccc(Cl)cc3)o2)CC1,-7.2,i,-4.66*,i,i,i
CCN1C(=O)[C@H]2[C@@H](c3ccc(-c4ccc(OC)cc4)c(OC)c3)N[C@@](CC(C)C)(C(=O)OC)[C@H]2C1=O,·,·,·,i,·,·
CC(C)CCN1CCN(Cc2nc(-c3ccc(F)cc3)cs2)CC1CCO (centres undefined),7.1*,i,0.04,i,i,i
O=S(=O)(Nc1nc2ccccc2nc1Nc1ccc2c(c1)OCCO2)c1cccs1,0.6,i,0.98,i,12*,i
Cc1ccc(NC(=O)C(=O)NNC(=O)c2cccs2)cc1,20.4*,i,1.49,i,i,40*
C1CN(c2nc3nonc3nc2N2C[C@H]3CC[C@H]2C3)CCS1,-11.3,i,-1.48,i,i,i
CCOc1cc(C)c(Cl)cc1S(=O)(=O)NCc1ccc2c(c1)OCO2,-4.9,i,-6.56*,i,i,i
O=C(c1ccco1)N1CCN(C(=O)c2cc3sccc3n2Cc2ccccc2)CC1,-18.6,i,-0.01,i,i,i
Oc1oc(-c2ccc(Br)cc2)nc1/C=N/c1ccccn1,-6.8,i,0.11,i,i,i
CCCn1c2c(c(O)c(C(=O)Nc3nccs3)c1=O)CCCC2,-2.6,-6.63*,0.18,i,i,i
CCNC(=O)N(C)C[C@H]1N[C@@](CC)(C(=O)OC)[C@H]2C(=O)N(Cc3ccccc3)C(=O)[C@@H]12,·,·,·,i,·,·
Cc1ccc(CNC(=O)CNS(=O)(=O)c2ccc3c(c2)C(C)(C)C(=O)N3C)cc1,-6.6,i,-0.45,i,i,i
N#Cc1ccc(OCCN2CCc3ccccc3C2)cc1,-9.3,i,0.52,i,i,i
